Columns and labels:
[1] = tested on: Trypanosoma brucei rhodesiense; test: Antitrypanosomal activity against bloodstream form of Trypanosoma brucei rhodesiense STIB 900 after 70 hrs by alamar blue assay; type: functional, organism-based; details: STIB 900, 70 h
Procedure, shortened: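 T. b. rhodesiense STIB 900 bloodstream forms were grown at 37 °C in humidified 5% CO2 in MEM with Earle's salts plus 0.2 mM 2-mercaptoethanol, 1 mM sodium pyruvate, 0.5 mM hypoxanthine and 15% heat-inactivated horse serum. Serial threefold dilutions were tested with Alamar Blue read-out (ex 536/em 588 nm). IC50 was taken from sigmoidal growth-inhibition curves over at least three independent repeats (mean ± SEM).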

[2] = Selectivity index, ratio of IC50 for rat L6 cells to IC50 for Trypanosoma brucei rhodesiense STIB 900; type: toxicity, cell-based; details: read-out: Ratio IC50
Procedure, shortened: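 SI was calculated as IC50 in L6 cells divided by IC50 against T. b. rhodesiense, with both values from the Alamar Blue assays.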

L6 = test: Cytotoxicity against rat L6 cells after 70 hrs by alamar blue assay; type: cell-based; details: L6, 70 h
Procedure, shortened: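 Rat skeletal myoblasts (L6) were kept in RPMI 1640 with L-glutamine, 5.95 g/L HEPES, 2 g/L NaHCO3 and 10% FBS at 37 °C in 5% CO2, seeded at 4000 cells/well, then given fresh medium 24 h later with or without serial threefold drug dilutions. Podophyllotoxin served as reference. After 70 h, Alamar Blue was added for 2 h more and read at ex 536/em 588 nm. IC50 came from sigmoidal curves, ≥3 independent repeats.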

IC50 [1] [nM] | Structure (SMILES) | selectivity ratio [2] | IC50 (L6) [nM]
2130 | C=C(COC(C)=O)C(=O)O[C@H]1CC(=C)[C@@H]2C[C@H](OC(C)=O)C(=C)[C@@H]2[C@H]2OC(=O)C(=C)[C@@H]21 | 2.3 | 4940
1860 | C=C(COC(C)=O)C(=O)O[C@H]1CC(=C)[C@@H]2C[C@H](O)C(=C)[C@@H]2[C@H]2OC(=O)C(=C)[C@@H]21 | 3.4 | 6390
340 | C=C(C)C(=O)O[C@H]1CC(=C)[C@@H]2C[C@H](OCOC)C(=C)[C@@H]2[C@H]2OC(=O)C(=C)[C@@H]21 | 0.9 | 300
2210 | C=C1C(=O)O[C@@H]2[C@H]3C(=C)[C@@H](OCOC)C[C@H]3C(=C)C[C@H](O)[C@@H]12 | 0.4 | 860
480 | C=C(COCOC)C(=O)O[C@H]1CC(=C)[C@@H]2C[C@H](OCOC)C(=C)[C@@H]2[C@H]2OC(=O)C(=C)[C@@H]21 | 0.4 | 170
170 | C=C(C)C(=O)O[C@H]1CC(=C)[C@@H]2C[C@H](O)C(=C)[C@@H]2[C@H]2OC(=O)C(=C)[C@@H]21 [AGUERIN B] | 1.9 | 330

Structure (SMILES) | IC50 [1] [nM] | selectivity ratio [2] | IC50 (L6) [nM]
C=C(CO)C(=O)O[C@H]1CC(=C)[C@@H]2C[C@H](O)C(=C)[C@@H]2[C@H]2OC(=O)C(=C)[C@@H]21 [CYNAROPICRIN] | 280 | 7.8 | 2190
C=C1C(=O)O[C@@H]2[C@H]3C(=C)[C@@H](O)C[C@H]3C(=C)C[C@H](O)[C@@H]12 [DESACYLCYNAROPICRIN] | 4920 | 1 | 4940
